Active and inactive are the calls of the source.
Experiments:
[1] = system: SF-295; assay: Cytotoxicity against human SF295 cells assessed as cell growth at 80 nM by sulforhodamine B assay relative to control; format: functional; conditions: read-out: Activity
[2] = system: SN12C; assay: Cytotoxicity against human SN12C cells by sulforhodamine B assay; format: functional; conditions: for TGI: read-out: pTGI (converted)
Method in brief: (§1)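 NCI Developmental Therapeutics Program 60-cell-line human tumor panel screen, run at NCI. A single-concentration pre-screen was followed by a five-concentration dose-response in 10-fold steps. GI50 is the concentration that reduces growth of treated cells to half that of untreated control cells. TGI is the concentration that completely halts growth.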

[3] = system: HCT-15; assay: Cytotoxicity against human HCT15 cells assessed as cell growth at 800 nM by sulforhodamine B assay relative to control; format: functional; conditions: read-out: Activity
[4] = system: HCC 2998; assay: Cytotoxicity against human HCC2998 cells assessed as cell growth at 800 nM by sulforhodamine B assay relative to control; format: functional; conditions: read-out: Activity
[5] = system: UO-31; assay: Cytotoxicity against human UO31 cells assessed as cell growth at 8 nM by sulforhodamine B assay relative to control; format: functional; conditions: read-out: Activity
[6] = system: KM12; assay: Cytotoxicity against human KM12 cells assessed as cell growth at 8 nM by sulforhodamine B assay relative to control; format: functional; conditions: read-out: Activity
[7] = system: HOP-92; assay: Cytotoxicity against human HOP92 cells by sulforhodamine B assay; format: functional; conditions: for TGI: read-out: pTGI (converted)
Method in brief: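 Run by the NCI Developmental Therapeutics Program on its 60-line human tumour cell panel using the standard procedure. Compounds went through a single-concentration prescreen first, and those active by NCI criteria went on to a five-concentration growth-inhibition test. GI50 is the concentration that cuts growth of treated cells to half that of untreated control cells.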

[8] = system: OVCAR-3; assay: Antitumor activity against human OVCAR3 cells xenografted in mouse assessed as tumor cell killing at 4.7 mg/kg, ip qd for 4 days by MTT assay; format: functional, organism-based; design: dose 4.7 mg/kg
Method in brief: (§2)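 Hollow-fiber assay in mice. Tumor lines were grown in RPMI-1640 with 10% FBS and 2 mM glutamine. Cells at 2 × 10^6 cells/ml were loaded into 1 mm PVDF fibers (500,000 Da cutoff), heat-sealed at 2 cm and held 24–48 h at 37 °C, 5% CO2 before implantation. Compound was given IP. Fibers were collected the day after the fourth treatment for MTT (OD 540 nm, group means). A ≥50% cut in percent net growth versus vehicle counted as positive.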

[9] = system: NCI-H460; assay: Cytotoxicity against human NCI-H460 cells assessed as cell growth at 8 uM by sulforhodamine B assay relative to control; format: functional; conditions: read-out: Activity
[10] = system: HT-29; assay: Cytotoxicity against human HT-29 cells assessed as cell growth at 80 nM by sulforhodamine B assay relative to control; format: functional; conditions: read-out: Activity
[11] = system: Mus musculus; assay: Acute toxicity in athymic nude mouse assessed as mortality at 25 mg/kg, […]; format: organism-based; design: dose 25 mg/kg, route intraperitoneal; conditions: in vivo, ip, 576 h
[12] = system: LOX IMVI; assay: Antitumor activity against human LOXIMVI cells xenografted in mouse assessed as tumor cell killing at 4.7 mg/kg, ip qd for 4 days by MTT assay; format: functional, organism-based; design: dose 4.7 mg/kg; method in brief: as §2
[13] = system: SF-539; assay: Cytotoxicity against human SF539 cells assessed as cell growth at 80 nM by sulforhodamine B assay relative to control; format: functional; conditions: read-out: Activity
[14] = system: DU-145; assay: Cytotoxicity against human DU145 cells assessed as cell growth at 80 uM by sulforhodamine B assay relative to control; format: functional; conditions: read-out: Activity
[15] = system: SR; assay: Cytotoxicity against human SR cells by sulforhodamine B assay; format: functional; conditions: for TGI: read-out: pTGI (converted); method in brief: as §1
[16] = system: BT-549; assay: Cytotoxicity against human BT549 cells assessed as cell growth at 8 uM by sulforhodamine B assay relative to control; format: functional; conditions: read-out: Activity
Method in brief: (§3)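 Run at NCI in the DTP 60-cell-line human tumor panel by standard procedure. Compounds were first screened at a single concentration, then tested at five tenfold-spaced concentrations. GI50 is the concentration reducing treated-cell growth to half that of untreated controls; TGI is the concentration completely halting growth.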

[17] = system: UACC-62; assay: Cytotoxicity against human UACC62 cells assessed as cell growth at 8 uM by sulforhodamine B assay relative to control; format: functional; conditions: read-out: Activity
[18] = system: SF-268; assay: Cytotoxicity against human SF268 cells assessed as cell growth at 8 uM by sulforhodamine B assay relative to control; format: functional; conditions: read-out: Activity
[19] = system: Mus musculus; assay: Acute toxicity in athymic nude mouse assessed as mortality at 400 mg/kg, […] after 19 days; format: organism-based; design: dose 400 mg/kg, route intraperitoneal; conditions: in vivo, ip, 456 h
[20] = system: NCI-H23; assay: Cytotoxicity against human NCI-H23 cells assessed as cell growth at 80 uM by sulforhodamine B assay relative to control; format: functional; conditions: read-out: Activity
[21] = system: SNB-75; assay: Cytotoxicity against human SNB75 cells assessed as cell growth at 800 nM by sulforhodamine B assay relative to control; format: functional; conditions: read-out: Activity
[22] = system: BT-549; assay: Cytotoxicity against human BT549 cells assessed as cell growth at 80 uM by sulforhodamine B assay relative to control; format: functional; conditions: read-out: Activity; method in brief: as §3
[23] = system: NCI-H522; assay: Cytotoxicity against human NCI-H522 cells assessed as cell growth at 80 uM by sulforhodamine B assay relative to control; format: functional; conditions: read-out: Activity
[24] = system: NCI/ADR-RES; assay: Cytotoxicity against human NCI/ADR-RES cells assessed as cell growth at 8 uM by sulforhodamine B assay relative to control; format: functional; conditions: read-out: Activity
[25] = system: PC-3; assay: Cytotoxicity against human PC3 cells assessed as cell growth at 8 uM by sulforhodamine B assay relative to control; format: functional; conditions: read-out: Activity
[26] = system: SF-268; assay: Cytotoxicity against human SF268 cells assessed as cell growth at 800 nM by sulforhodamine B assay relative to control; format: functional; conditions: read-out: Activity
[27] = system: HOP-92; assay: Cytotoxicity against human HOP92 cells assessed as cell growth at 80 nM by sulforhodamine B assay relative to control; format: functional; conditions: read-out: Activity
[28] = system: SR; assay: Cytotoxicity against human SR cells assessed as cell growth at 80 nM by sulforhodamine B assay relative to control; format: functional; conditions: read-out: Activity
[29] = system: OVCAR-4; assay: Cytotoxicity against human OVCAR4 cells assessed as cell growth at 80 nM by sulforhodamine B assay relative to control; format: functional; conditions: read-out: Activity
[30] = system: OVCAR-8; assay: Cytotoxicity against human OVCAR8 cells by sulforhodamine B assay; format: functional
Method in brief: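 NCI Developmental Therapeutics Program 60-cell-line human tumor panel, standard procedure. Single-concentration prescreen first; active compounds then tested at five concentrations. GI50 is the concentration reducing growth of treated cells to half that of untreated controls.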

[31] = system: NCI-H460; assay: Cytotoxicity against human NCI-H460 cells by sulforhodamine B assay; format: functional; method in brief: as §1
[32] = system: MOLT-4; assay: Cytotoxicity against human MOLT4 cells assessed as cell growth at 80 nM by sulforhodamine B assay relative to control; format: functional; conditions: read-out: Activity
[33] = system: IGROV-1; assay: Cytotoxicity against human IGROV1 cells by sulforhodamine B assay; format: functional; conditions: for TGI: read-out: pTGI (converted); method in brief: as §1
[34] = system: NCI-H226; assay: Cytotoxicity against human NCI-H226 cells assessed as cell growth at 8 uM by sulforhodamine B assay relative to control; format: functional; conditions: read-out: Activity
[35] = system: RPMI-8226; assay: Cytotoxicity against human RPMI8226 cells assessed as cell growth at 8 uM by sulforhodamine B assay relative to control; format: functional; conditions: read-out: Activity
[36] = system: UO-31; assay: Cytotoxicity against human UO31 cells assessed as cell growth at 8 uM by sulforhodamine B assay relative to control; format: functional; conditions: read-out: Activity

C/C=C1\NC(=O)[C@H](Cc2ccccc2)NC(=O)[C@@H](C(C)C)NC(=O)[C@@H]([C@@H](C)CC)NC(=O)[C@H](NC(=O)[C@H](NC(=O)[C@H](CCCNCc2ccc(N3CCOCC3)cc2)NC(=O)[C@H]2CCCN2C(=O)[C@H](NC(=O)[C@@H](NC(=O)[C@@H](NC(=O)[C@H](NC(=O)CCCC(C)C)C(C)C)[C@@H](C)O)C(C)C)C(C)C)[C@@H](C)CC)[C@@H](C)OC(=O)[C@H](C(C)C)NC1=O
growth at 0.08 µM [1]: 99%
GI50 [2]: 1410 nM
LC50 [2]: > 75900 nM
TGI [2]: 3310 nM
growth at 0.8 µM [3]: 3%
growth at 0.8 µM [4]: 6%
growth at 0.008 µM [5]: 101%
growth at 0.008 µM [6]: 106%
GI50 [7]: 1700 nM
LC50 [7]: 47900 nM
TGI [7]: 7080 nM
Activity [8]: inactive
growth at 8 µM [9]: -24%
growth at 0.08 µM [10]: 93%
Activity [11]: Toxic
Activity [12]: inactive
growth at 0.08 µM [13]: 101%
growth at 80 µM [14]: -73%
GI50 [15]: 3020 nM
LC50 [15]: > 75900 nM
TGI [15]: 36300 nM
growth at 8 µM [16]: -66%
growth at 8 µM [17]: -100%
growth at 8 µM [18]: -52%
Activity [19]: Toxic
growth at 80 µM [20]: -85%
growth at 0.8 µM [21]: 54%
growth at 80 µM [22]: -49%
growth at 80 µM [23]: -22%
growth at 8 µM [24]: -43%
growth at 8 µM [25]: -91%
growth at 0.8 µM [26]: 90%
growth at 0.08 µM [27]: 96%
growth at 0.08 µM [28]: 106%
growth at 0.08 µM [29]: 102%
GI50 [30]: 1700 nM
LC50 [30]: > 75900 nM
GI50 [31]: 2000 nM
CC50 ([31]; read-out: pLC50 (the source's name) (converted)): > 75900 nM
growth at 0.08 µM [32]: 95%
GI50 [33]: 813 nM
TGI [33]: 2000 nM
growth at 8 µM [34]: -55%
growth at 8 µM [35]: -68%
growth at 8 µM [36]: -76%

C/C=C1\NC(=O)[C@H](Cc2ccccc2)NC(=O)[C@@H](C(C)C)NC(=O)[C@@H]([C@@H](C)CC)NC(=O)[C@H](NC(=O)[C@H](NC(=O)[C@H](CCCNCc2ccc(F)c(C)c2)NC(=O)[C@H]2CCCN2C(=O)[C@H](NC(=O)[C@@H](NC(=O)[C@@H](NC(=O)[C@H](NC(=O)CCCC(C)C)C(C)C)[C@@H](C)O)C(C)C)C(C)C)[C@@H](C)CC)[C@@H](C)OC(=O)[C@H](C(C)C)NC1=O
growth at 0.08 µM [1]: 85%
GI50 [2]: 1260 nM
LC50 [2]: 4900 nM
TGI [2]: 2450 nM
growth at 0.8 µM [3]: -35%
growth at 0.8 µM [4]: -47%
growth at 0.008 µM [5]: 100%
growth at 0.008 µM [6]: 107%
GI50 [7]: 1410 nM
LC50 [7]: 6170 nM
TGI [7]: 2950 nM
Activity [8]: inactive
growth at 8 µM [9]: -71%
growth at 0.08 µM [10]: 102%
Activity [11]: Toxic
Activity [12]: inactive
growth at 0.08 µM [13]: 104%
growth at 80 µM [14]: -91%
GI50 [15]: 1580 nM
LC50 [15]: > 75900 nM
TGI [15]: 3470 nM
growth at 8 µM [16]: -88%
growth at 8 µM [17]: -98%
growth at 8 µM [18]: -63%
Activity [19]: Toxic
growth at 80 µM [20]: -82%
growth at 0.8 µM [21]: 21%
growth at 80 µM [22]: -58%
growth at 80 µM [23]: -2%
growth at 8 µM [24]: -76%
growth at 8 µM [25]: -95%
growth at 0.8 µM [26]: 63%
growth at 0.08 µM [27]: 105%
growth at 0.08 µM [28]: 89%
growth at 0.08 µM [29]: 104%
GI50 [30]: 1860 nM
LC50 [30]: 75900 nM
GI50 [31]: 1510 nM
growth at 0.08 µM [32]: 97%
GI50 [33]: 708 nM
TGI [33]: 1860 nM
growth at 8 µM [34]: -64%
growth at 8 µM [35]: -64%
growth at 8 µM [36]: -78%
